Screens: PubChem, Broad Institute
ARNT TACC3 PPI – disruptors of ARNT/TACC3 protein interaction, primary screen, biochemical, AlphaScreen, single concentration; AlphaScreen His-ARNT PAS-B/GST-TACC3 binding, luminescence; TACC3 fragment carries E629A point mutation; inhibition, % at 9.99 µM; 390,000 tested, 0.66% active;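 active = mean inhibition of replicates at least 50% and at least half of replicates each reaching 50%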;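 also: 0% = complete ARNT plus TACC3 wells and 100% = ARNT alone without TACC3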
CAL PDZ FP-1 – untagged CAL PDZ binding inhibitors, primary screen, biochemical, fluorescence polarization, HTS; 300,000 tested, 0.92% active; inhibition, % at 24.9 µM; Golgi-associated PDZ and coiled-coil motif-containing protein (Homo sapiens), Q9HD26; purified CAL PDZ, TMR-peptide fluorescence polarization, 1 h;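 active = mean inhibition of at least 30% with at least half of replicates also reaching 30%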;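 also: 0% = DMSO neutral control and 100% = excess unlabeled competitor peptide PRC23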
CaV13 ICDI inh – Primary screen for inhibitors of IQ motif and Ca2+-dependent inactivation inhibitor domain binding in CACNA1D, Förster resonance energy transfer in living cells, …; HEK cells, CFP/YFP FRET ICDI-IQ, plate reader, 10 min; percent FRET-ratio fall versus neutral wells; inhibition, % at 12.3 µM; 340,000 tested, 0.098% active; AID 743397;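 active = mean replicate inhibition of at least 30% and at least 1% of replicates passing that level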;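 also: 0% = median of the neutral control wells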
CAL PDZ FP-2 – CAL PDZ peptide-binding inhibitors, primary screen, biochemical, fluorescence polarization, Cer-tagged CAL PDZ, HTS | Golgi-associated PDZ and coiled-coil motif-containing protein (Homo sapiens), Q9HD26 | purified CAL PDZ, TMR-peptide fluorescence polarization, 1 h | inhibition, % at 20 µM | 330,000 tested, 0.02% active;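 active = highest replicate inhibition of at least 40%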;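 also: plate controls were DMSO neutral control wells for no effect and unlabeled competitor peptide control wells for full effect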
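System: tagged CAL PDZ domain. Schedule: 1 h room-temperature incubation prior to read. Signal: fluorescence polarization (mP). Measure: percent inhibition from loss of millipolarization.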
* = called active by the depositor; · = no result shown; + = active, no number. Hits are enriched below; roughly 1.2% of the tested compounds scored in any of these assays.

SMILES | ARNT TACC3 PPI | CAL PDZ FP-1 | CaV13 ICDI inh | CAL PDZ FP-2
C[C@@H]1CN([C@@H](C)CO)C(=O)Cc2cc(NC(=O)CCN3CCOCC3)ccc2O[C@H]1CN(C)C(=O)NC1CCCCC1 | -6.1 | · | · | ·
O=C(Nc1ccc(F)cc1F)c1ccc(S(=O)(=O)N2CCCCC2)cc1 | 3.4 | 33.5* | · | 0.4
COc1ccccc1CN1[C@@H](CO)[C@@H]2c3ccccc3N(C(=O)c3ccc(F)cc3)C[C@@H]21 | -2.3 | · | · | ·
COc1ccc(/C=N/NC(=O)c2cccnc2)cc1O | 35.5 | 37.4* | -1.7 | -1.5
C[C@H](CO)N1C[C@H](C)[C@H](CN(C)Cc2cccnc2)Oc2ncc(-c3ccc(C#N)cc3)cc2C1=O | -2.4 | · | · | ·
COc1cc(NS(=O)(=O)c2ccc(Nc3nc(-c4ccccn4)cs3)cc2)nc(OC)n1 | 56.2* | -4.3 | -5.1 | ·
O=C(Nc1ccc(C(F)(F)F)cc1Cl)c1ccc(Cn2cc(Br)cn2)o1 | 5.6 | -3.0 | -7.5 | -1.8
Cc1ccc(COc2ccc3c(c2)OCO3)cc1 | · | 39.6* | -4.9 | -1.1
Cc1ccc2c(Cl)c(C(=O)NCC(c3ccco3)N3CCCC3)sc2c1 (stereo not drawn) | -2.6 | 74.8* | -15.6 | -1.5
COc1ccc(-n2c(CNC(=O)COc3ccccc3)n[nH]c2=S)cc1 | 1.7 | 41.0* | -5.6 | -0.3
Cc1noc(C)c1NC(=O)Nc1ccc2c(c1)C(=O)N([C@H](C)CO)C[C@@H](C)[C@H](CN(C)S(=O)(=O)c1ccc(Cl)cc1)OCCCC[C@@H](C)O2 | 6.4 | · | · | ·
Cc1nnc(SC(C(=O)Nc2ccc(Cl)c([N+](=O)[O-])c2)c2ccccc2)[nH]c1=O (stereo not drawn) | 2.0 | 62.5* | 5.0 | 19.6
CCN(c1ccccc1)S(=O)(=O)c1ccc(C(=O)N2CCN(c3ccccc3)CC2)cc1 | -1.2 | 85.2* | -7.3 | -0.2
CC(=O)c1cccc(NC(=O)c2cc(=O)c3ccccc3o2)c1 | -2.0 | 50.0* | -19.6 | -0.6
O=C(C[C@@H]1CC[C@@H]2[C@H](COC[C@@H](O)CN2CCC(F)(F)F)O1)NCC1CCCCC1 | 5.4 | · | · | ·
CCOc1ccc(C2C(C#N)=C(N)Oc3cc(O)ccc32)cc1OCC (stereo not drawn) | -8.2 | 2.4 | 57.7* | 2.9
COc1ccc(NC(=O)N2CCN(S(C)(=O)=O)CC2)c(OC)c1 | 1.8 | 38.1* | -4.1 | -2.9
COc1ccc(S(=O)(=O)N2CCOC2CNC(=O)C(=O)NCc2ccncc2)cc1 (stereo not drawn) | -1.8 | + | -5.2 | -0.1
Cc1noc(C)c1NC(=O)Nc1ccc2c(c1)CC(=O)N([C@@H](C)CO)C[C@@H](C)[C@H](CN(C)Cc1ccc(C(=O)O)cc1)O2 | -4.1 | · | · | ·
CCOC(=O)C1=C(C)NC2=C(C(=O)CCC2)C1c1ccc(N(C)C)cc1 (stereo not drawn) | + | 7.0 | · | 0.6
Cc1onc(-c2c(Cl)cccc2Cl)c1C(O)c1ccc(F)cc1 (stereo not drawn) | 10.8 | -4.0 | -3.8 | ·
COc1cc([N+](=O)[O-])cc(/C=N/NC(=O)Cn2nccc2C)c1O | 70.7* | -3.0 | -5.6 | -3.3
Oc1ccc(C=NNC(=S)Nc2ccc(F)cc2)c(O)c1 | 64.9* | 31.8* | -10.4 | -0.1
Cc1ccc(S(=O)(=O)NCCNS(=O)(=O)c2ccccc2Br)cc1 | -2.7 | -4.9 | -4.2 | -1.3
OCCC1CN(CC#Cc2ccccc2)CCN1C1CCCC1 (stereo not drawn) | -1.3 | 90.7* | -16.9 | -1.8
SMILES | ARNT TACC3 PPI | CAL PDZ FP-1 | CaV13 ICDI inh | CAL PDZ FP-2
Cc1nn2c(NCCCN(C)C)c3c(nc2c1-c1ccccc1)CCCC3 | 0.6 | + | -4.7 | 0.0
O=C(N[C@H]1CC[C@H](CCn2cc(C3CC3)nn2)O[C@@H]1CO)c1cccnc1 | -23.1 | · | · | ·
CC(C)[C@H](NC(=O)c1ccccc1Cl)C(=O)Nc1nc(-c2ccccn2)cs1 | 57.7* | 0.3 | -8.3 | -0.5
CC=Cc1ccc2n(c1=O)C[C@H]1[C@H](CO)[C@@H](C(=O)N(C)C)[C@@H]2N1C(=O)c1ccc(F)cc1 (mixture of isomers) | -1.1 | · | · | ·
OCCCNc1nc(-c2ccc(Cl)cc2)nnc1-c1ccccc1 | -9.7 | -2.7 | -5.0 | -3.3
O=C(N/N=C/c1c(O)n(-c2ccc(Cl)cn2)c(=O)c2ccccc12)C1CC1 | 68.0* | -1.9 | -5.7 | -0.6
COc1ccc(S(=O)(=O)N2CCOCC2)cc1NC(=O)Cc1c(Cl)cccc1Cl | 4.3 | 4.2 | -5.2 | 0.5
O=C1C(Nc2ccccc2)=CC(c2ccc(O)cc2)N1c1ccccc1 (stereo not drawn) | 67.4* | 0.6 | -2.3 | -2.5
O=C(C1CC1)N1CCCCN2[C@H](CO)[C@H](c3ccc(C#CC4(O)CCCC4)cc3)[C@@H]2C1 | -1.9 | · | · | ·
Clc1cccc(-c2ccc(CNCc3ccccn3)o2)c1 | 74.1* | 5.8 | -1.5 | 0.1
CCN(CC)c1ccc(C(=C2C=CC(=[N+](CC)CC)C=C2)c2ccccc2)cc1 | 22.8* | -1.9 | -9.0 | 5.4
O=C(Nc1nc2ccccc2s1)c1ccc([N+](=O)[O-])o1 | -21.5 | -9.5 | -21.4 | -0.4
CCC(=O)N[C@H]1CC[C@H](CC(=O)NCC2CCCCC2)O[C@@H]1CO | -12.5 | · | · | ·
Cc1ccc2[nH]c(=O)c(COC(=O)C3CCCCC3)cc2c1 | -9.0 | + | 3.1 | -0.3
C[C@@H]1CCCCO[C@H](CN(C)C(=O)NC2CCCCC2)[C@H](C)CN([C@@H](C)CO)C(=O)c2cc(NS(=O)(=O)c3ccc(Cl)cc3)ccc2O1 | 0.3 | · | · | ·
N#CCNC(=O)c1nn2c(C(F)(F)F)cc(-c3ccccc3)nc2c1Br | -27.8 | 74.9* | -4.5 | ·
C[C@@H]1CN([C@@H](C)CO)C(=O)c2cccc(NC(=O)c3cnccn3)c2O[C@@H]1CN(C)S(=O)(=O)c1cccs1 | 7.8 | · | · | ·
O=C(Nc1cccc(F)c1)N[C@H]1CC[C@H](CCNS(=O)(=O)c2cccc(Cl)c2)O[C@H]1CO | 3.3 | · | · | ·
CCC(=O)Nc1ccc2c(c1)C(=O)N(C)C[C@H](OC)[C@H](C)CN(C(=O)CC1CC1)[C@H](C)CO2 | -6.0 | · | · | ·
CN(Cc1nc2ccccc2c(=O)[nH]1)C(=O)c1cccc(NC(=O)c2cccs2)c1 | 2.7 | 66.2* | -10.1 | -0.9
CCCc1cc(=O)oc2cc(C)cc(OCC(=O)NCc3cccnc3)c12 | 2.8 | 40.9* | -6.6 | -1.6
Cc1cc(C)cc(NC(=O)C(Sc2nnc(C)c(=O)[nH]2)c2ccccc2)c1 (stereo not drawn) | -5.2 | -1.1 | -4.7 | 0.3
Cc1c(C(=O)N2CCOCC2)c(S(=O)(=O)Nc2ccc(C(C)C)cc2)c(C)n1C | -0.7 | 48.3* | -6.8 | -1.1
O=C(CCc1nc(-c2ccc(Cl)cc2)no1)NC1CCCCC1 | 8.8 | -2.5 | -6.5 | ·
O=S(=O)(O)c1cccc2c(N=Nc3ccc(O)c4ncccc34)cccc12 | 72.8* | 11.4 | · | 3.4
CN(C)S(=O)(=O)c1cccc(NC(=S)N/N=C/c2cc(Br)ccc2O)c1 | 62.4* | -3.0 | -9.5 | -0.5
Oc1ccc(/C=N/NC(=S)Nc2cccnc2)c(O)c1O | 63.6* | 2.5 | -5.0 | 5.8
Cc1ccc(S(=O)(=O)NCCNc2ccc(Br)c(C)c2)cc1 | · | 39.4* | -14.9 | -0.3
COc1cccc(NC(=O)C[C@@H]2CC[C@H]3[C@H](COc4ccc(NC(=O)c5ccccc5F)cc4C(=O)N3C)O2)c1 | -8.1 | · | · | ·
